Screening data as filed in PubChem BioAssay.
The sample as a whole holds a higher share of hits than the screen did.
HSF1 inh: HSF1 inhibition | AID 2098 | actives 0.77% (n = 300,000) | activity change, negative = inhibition, % at 7.5 µM (by protocol) | NIH3T3-HGL HSE-luciferase, MG132-induced, luminescence 8 h; hits give low values;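 active means more than half of replicate wells show activity change below -50%, luminescence cut by over half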;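 further: luciferase reports HSF-1 transcriptional activity via heat shock element; 0% = median of DMSO wells and -100% = zero luminescence signal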
T cruzi repl: blocks replication of Trypanosoma cruzi | T. cruzi beta-gal in NIH3T3, luminescence, 90 h | inhibition, % (concentration not given with the values) | actives 1.4% (n = 300,000);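 active means mean inhibition across valid replicates above about 55%, limit read from the data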;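 further: signal also drops with host cell toxicity which is not excluded here; 0% = plate median of DMSO wells and 100% = zero luminescence signal; higher percent means less beta-gal luminescence so fewer parasites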
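System: mouse NIH/3T3 fibroblasts infected with β-gal-expressing T. cruzi Tulahuen C4 / Input: NIH/3T3 cells, 5,000 per well / Buffer or medium: Low-serum DMEM with 2% FBS / Probe or stimulus: 5000 reporter trypomastigotes per well / Schedule: ≥90 h infection period, 3 h prior cell attachment / Measured by: GalScreen luminescence, 60 min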
L major viab: inhibitors of Leishmania major promastigote growth; Leishmania major promastigotes, resazurin fluorescence viability; inhibition, % at 10 µM; actives 9% (n = 200,000); in the data active means inhibition above about 50%;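 further: promastigotes grown with compound for 44 hours at 28 °C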
Hsp70 act: switches on Hsp70 transcription; HeLa Hsp70 promoter luciferase reporter, luminescence; scaled: vehicle 0, proteasome-inhibitor control 100%; activation, % at 10 µM; actives 0.04% (n = 200,000);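 active means activation above the mean across all tested compounds plus 3 SD, cutoff set per campaign, cut at about 5.5% in these data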;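 further: 100% = MG132 at 30 µM as the positive control and 0% = DMSO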
HSF-1 act: increases HSF-1 driven luciferase reporter signal; NIH3T3-HGL HSF-1 luciferase reporter, MG132, 8 h; 100% = twice DMSO control signal; activation, % at 9 µM; actives 1.7% (n = 300,000); AID 504408;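 active means mean replicate activation of at least 50% with a set share of replicates each reaching 50%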;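 further: 0% = median of the neutral control wells and 100% = twice that signal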
L major 1uM: inhibitors of Leishmania major promastigote growth, repeat at 1 uM | AID 1258 | shares compounds with L major viab | L. major promastigote growth, resazurin fluorescence, 48 h | actives 13% (n = 1,100) | inhibition, % at 1 µM;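 active means inhibition above about 50% in both repeat tests, limit read from the data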
Active calls of the source: *; / = no result shown.

SMILES | HSF1 inh | T cruzi repl | L major viab | Hsp70 act | HSF-1 act | L major 1uM
COc1cccc(C2C(C#N)=C(N)OC(C(C)(C)C)=C2C#N)c1 (stereo not given) | 19 | -4 | 4 | 0 | 21 | /
O=C(NNc1ccccc1)C(=O)NNS(=O)(=O)c1ccc([N+](=O)[O-])cc1 | -1 | 61* | 89* | 0 | 0 | 11
COc1ccc(C2c3ccc(O)cc3Oc3ncn(Cc4ccccc4)c(=N)c32)cc1OC (stereo not given) | 0 | 11 | / | / | 8 | /
COc1ccccc1NC(=O)Nc1nc(C(C)(C)C)cs1 | 15 | 22 | 18 | 0 | 15 | /
O=[N+]([O-])c1ccccc1S(=O)(=O)Nc1ccc2c(c1)OCCO2 | -2 | -5 | / | / | -8 | /
Cc1cc([N+](=O)[O-])cc(C)c1OCC(=O)N/N=C/c1ccc(OC(=O)c2ccccc2)cc1 | -9 | -1 | -1 | 0 | -17 | /
COc1ccc(C(C(=O)OCCN(C)C)c2ccccc2)cc1 (stereo not given) | 6 | -3 | -6 | -1 | 36 | /
CCOc1ccc(-c2c(C(=O)N/N=C/c3ccc(OC)cc3)nnn2-c2nonc2N)cc1 | 2 | -13 | -6 | 0 | 3 | /
CCN(CC(=O)Nc1cc(Cl)ccc1C)C(=O)COc1cccc2c1OC(C)(C)C2 | -1 | 4 | / | / | 1 | /
O=C(COc1ccc(Cl)cc1Br)NNC(=O)C(=O)N1CCCCC1 | 0 | -2 | -11 | 0 | 3 | /
CC(SC#N)C(=O)C12CC3CC(CC(C3)C1)C2 (stereo not given) | 7 | -2 | 63* | 0 | 8 | 12
C1CCC(OCCN2CCN(CCOC3CCCCC3)CC2)CC1 | 0 | 55* | 95* | 0 | 10 | 46
O=C1CCC([N+](=O)[O-])C(c2cccc(Br)c2)N1 (stereo not given) | -11 | -23 | 54* | 0 | -4 | -10
Nc1nn(S(=O)(=O)c2ccccc2)cc1-c1ccc([N+](=O)[O-])cc1 | 7 | 53 | 99* | 0 | 25 | 6
O=C(N/N=C/c1ccccc1OCc1ccccc1Cl)c1cccnc1 | 6 | 4 | 91* | 0 | 3 | -11
Cn1ccnc1SCc1cn2cc(Br)ccc2n1 | 7 | -17 | 82* | 1 | 23 | -1
Cc1ccn(C(C)CC(=O)Nc2ccc(-c3ccno3)cc2)n1 (stereo not given) | -3 | -18 | / | / | 6 | /
Cc1ccc(S(=O)(=O)N/N=c2\oc3ccccc3cc2C(=O)Nc2cccc(C)c2)cc1 | 37 | -7 | 71* | 0 | 58* | -17
NC(C(=O)O)C1CC(Cl)=NO1 (stereo not given) | -23 | -6 | 100* | 0 | -34 | 94*
O=C(O)CC1CCC(=C(Cl)Cl)C1 (stereo not given) | / | / | 95* | 0 | / | -8
COc1cc([N+](=O)[O-])cc(/C=N\NC(=O)C2COc3ccccc3O2)c1O (stereo not given) | -8 | -6 | / | / | -2 | /
COc1ccc(NS(=O)(=O)c2cc(C)ccc2NC(=O)c2cc(C)oc2C)cc1 | -6 | 27 | 52* | 0 | -20 | 19
Cc1ccc(C(=O)OCC(=O)Nc2ccc(S(N)(=O)=O)cc2)c(O)c1 | -5 | -8 | / | / | 0 | /
Clc1ccc(-c2nnc(Sc3nc4ccccc4o3)c3ccccc23)cc1 | -14 | 2 | 90* | 0 | -11 | 7
CCN1C(=O)/C(=C\c2cccn2-c2ccc([N+](=O)[O-])cc2)N(CC)C1=S | -7 | -4 | 0 | 0 | -3 | /
CCCN(CCC)S(=O)(=O)c1ccc(C(=O)Nc2nnc(CSC)o2)cc1 | -6 | 3 | -3 | 0 | -13 | /
CCOc1cccc(/C=C/c2ccc3cccc(O)c3n2)c1O | 12 | 38 | / | / | 3 | /
CCOC(=O)c1sc(N2N=C(C)C(N=Nc3cccc(C)c3)C2=O)nc1C (stereo not given) | -23 | -3 | / | / | -26 | /
Fc1ccc(-c2cc(-c3nnc4n3CCCCC4)c3ccccc3n2)cc1 | -4 | -2 | 52* | 0 | 22 | -12
